According to ChEMBL document CHEMBL1135382, “First dual NK(1) antagonists-serotonin reuptake inhibitors: synthesis and SAR of a new class of potential antidepressants” (Bioorg Med Chem Lett, 2002):

Tests used:
[1] = molecular target: Sodium-dependent serotonin transporter (Rattus norvegicus, UniProt P31652); experiment: Binding affinity at serotonin transporter from rat cerebral cortex by [3H]-paroxetine displacement.; assay type: tissue-based
Procedure, shortened: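 Rat cerebral cortex membranes (100–200 μg protein) were incubated 120 min at 25 °C in 50 mM Tris–HCl pH 7.4 with 2 mM MgCl2 and 0.05 nM radioligand. Nonspecific binding was defined with 5 μM imipramine.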

[2] = molecular target: T1, Substance-P receptor (Homo sapiens, UniProt P25103); experiment: Binding affinity at human Tachykinin receptor 1 expressed in CHO cells by [3H]-substance P displacement.; assay type: cell-based
Procedure, shortened: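 Membranes (10–20 μg protein) from CHO cells expressing human NK1 receptor were incubated 60 min at 25 °C in 50 mM Tris–HCl pH 7.4 with 2 mM MgCl2, 100 μg/mL bacitracin and 0.25 nM [3H]substance P.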

[3] = Lipophilicity; assay type: physicochemical
[4] = molecular target: T1, Substance-P receptor; experiment: Binding affinity towards human Tachykinin receptor 1 expressed in CHO cells using [3H]-substance P; Less than 50% inhibition at 10e-5 M; assay type: cell-based

Chain of Sodium-dependent serotonin transporter (P31652 whole entry): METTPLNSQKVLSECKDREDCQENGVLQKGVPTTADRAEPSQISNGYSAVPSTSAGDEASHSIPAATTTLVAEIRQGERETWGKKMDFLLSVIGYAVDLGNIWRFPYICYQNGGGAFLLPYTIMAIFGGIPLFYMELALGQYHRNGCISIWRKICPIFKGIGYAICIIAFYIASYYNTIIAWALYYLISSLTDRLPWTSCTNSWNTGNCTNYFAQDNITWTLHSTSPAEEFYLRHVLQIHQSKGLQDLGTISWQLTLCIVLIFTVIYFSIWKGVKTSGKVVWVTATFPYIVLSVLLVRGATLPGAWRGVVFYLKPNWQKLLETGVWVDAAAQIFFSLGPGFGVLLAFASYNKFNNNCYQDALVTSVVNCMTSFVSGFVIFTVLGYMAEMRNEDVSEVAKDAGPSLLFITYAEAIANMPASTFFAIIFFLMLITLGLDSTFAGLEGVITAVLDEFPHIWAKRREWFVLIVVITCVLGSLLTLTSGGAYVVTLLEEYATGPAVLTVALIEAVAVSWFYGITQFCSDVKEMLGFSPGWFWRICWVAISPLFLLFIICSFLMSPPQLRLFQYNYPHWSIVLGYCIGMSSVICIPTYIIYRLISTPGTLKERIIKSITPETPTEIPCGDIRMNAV
T1 sequence (P25103 whole entry): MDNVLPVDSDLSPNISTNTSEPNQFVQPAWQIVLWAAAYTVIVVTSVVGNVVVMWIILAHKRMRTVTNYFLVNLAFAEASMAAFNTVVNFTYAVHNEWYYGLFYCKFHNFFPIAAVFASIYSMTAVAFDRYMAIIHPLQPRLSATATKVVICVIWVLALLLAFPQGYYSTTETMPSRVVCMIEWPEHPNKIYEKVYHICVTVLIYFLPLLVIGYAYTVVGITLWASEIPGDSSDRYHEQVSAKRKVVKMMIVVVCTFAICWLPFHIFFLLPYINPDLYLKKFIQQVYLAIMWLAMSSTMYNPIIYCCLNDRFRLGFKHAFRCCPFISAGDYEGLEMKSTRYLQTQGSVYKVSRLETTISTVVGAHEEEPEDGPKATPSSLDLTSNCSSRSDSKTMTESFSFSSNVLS

SMILES | IC50 [1] [nM] | IC50 [2] [nM] | Log K' IAM [3] | inhibition [4] [%]
Fc1ccc(N(CCCc2cc(C(F)(F)F)cc(C(F)(F)F)c2)C2CCNCC2)cc1 | 39.8 | 50.1 | 3.9 | –
O=C(CCc1cc(C(F)(F)F)cc(C(F)(F)F)c1)N(c1ccc(F)cc1)C1CCNCC1 | 251 | 200 | 2.9 | –
O=C(COc1cc(C(F)(F)F)cc(C(F)(F)F)c1)N(c1ccc(F)cc1)C1CCNCC1 | 631 | 316 | 2.5 | –
Cc1cccc(CN(C(=O)COc2cc(C(F)(F)F)cc(C(F)(F)F)c2)C2CCNCC2)c1 | 251 | 79.4 | 3.3 | –
O=C(COc1cc(F)cc(C(F)(F)F)c1)N(Cc1cccc(Cl)c1)C1CCNCC1 | 100 | – | 2.9 | < 5
O=C(COc1cc(C(F)(F)F)cc(C(F)(F)F)c1)N(c1ccc(Cl)c(Cl)c1)C1CCNCC1 | 158 | 31.6 | 3.4 | –
Cc1cccc(CN(C(=O)CCc2cc(C(F)(F)F)cc(C(F)(F)F)c2)C2CCNCC2)c1 | 200 | 25.1 | 3.2 | –
O=C(COc1cc(F)cc(C(F)(F)F)c1)N(c1ccc(Cl)c(Cl)c1)C1CCNCC1 | 39.8 | – | 3 | < 5
O=C(COc1cc(C(F)(F)F)cc(C(F)(F)F)c1)N(Cc1ccccc1Cl)C1CCNCC1 | 158 | 126 | 3.2 | –
O=C(CCc1cc(C(F)(F)F)cc(C(F)(F)F)c1)N(Cc1ccc(F)cc1)C1CCNCC1 | 316 | 31.6 | 2.9 | –
O=C(COc1cc(C(F)(F)F)cc(C(F)(F)F)c1)N(Cc1cccc(Cl)c1)C1CCNCC1 | 158 | 25.1 | 3.4 | –
Fc1ccc(CN(CCCc2cc(C(F)(F)F)cc(C(F)(F)F)c2)C2CCNCC2)cc1 | 25.1 | 126 | 3.8 | –
Cc1cc(C)cc(OCC(=O)N(Cc2cccc(Cl)c2)C2CCNCC2)c1 | 25.1 | 100 | 2.6 | –
O=C(CCc1cc(C(F)(F)F)cc(C(F)(F)F)c1)N(Cc1ccccc1Cl)C1CCNCC1 | 200 | 100 | 3.2 | –
O=C(COc1cc(C(F)(F)F)cc(C(F)(F)F)c1)N(c1cccc(Cl)c1)C1CCNCC1 | 158 | 200 | 3 | –
O=C(COc1cc(C(F)(F)F)cc(C(F)(F)F)c1)N(c1cc(Cl)cc(Cl)c1)C1CCNCC1 | 158 | – | 3.4 | < 5
O=C(COc1cc(F)cc(F)c1)N(Cc1cccc(Cl)c1)C1CCNCC1 | 20 | – | 2.4 | < 5
O=C(COc1cc(Cl)cc(Cl)c1)N(Cc1cccc(Cl)c1)C1CCNCC1 | 50.1 | 126 | 3.1 | –
